Experimental data collected from several papers.
Compare with care: the assays were run in different laboratories.
Matrix: Caco-2

| SMILES | setting | efflux ratio |
| --- | --- | --- |
| Nc1nc2c(ncn2COCCO)c(=O)[nH]1 | 10 µM, 2 h, pH 7.4 | 9.42 |
| CC(C)NCC(O)COc1cccc2ccccc12 (stereo not drawn) | 10 µM, 2 h, pH 7.4 | 0.47 |
| CC(C)NCC(O)COc1cccc2ccccc12 (stereo not drawn) | 5 µM, 1 h | 0.8 |
| C[C@H]1O[C@@H](O[C@H]2[C@@H](O)C[C@H](O[C@H]3[C@@H](O)C[C@H](O[C@H]4CC[C@@]5(C)[C@H](CC[C@@H]6[C@@H]5C[C@@H](O)[C@]5(C)[C@@H](C7=CC(=O)OC7)CC[C@]65O)C4)O[C@@H]3C)O[C@@H]2C)C[C@H](O)[C@@H]1O | 10 µM, 2 h, pH 7.4 | 87.9 |
| Cn1c(=O)c2c(nc(S)n2C)n(C)c1=O | 10 µM, 2 h | 3.3 |
| CCOC(=O)[C@@]12C[C@@H]1[C@@H](n1ccc3c(NC)nc(C#Cc4ccc(Cl)s4)nc31)[C@H](O)[C@@H]2O | 10 µM, 2 h, pH 7.4 | 15.6 |
| C[C@H]1O[C@@H](O[C@H]2[C@@H](O)C[C@H](O[C@H]3[C@@H](O)C[C@H](O[C@H]4CC[C@@]5(C)[C@H](CC[C@@H]6[C@@H]5C[C@@H](O)[C@]5(C)[C@@H](C7=CC(=O)OC7)CC[C@]65O)C4)O[C@@H]3C)O[C@@H]2C)C[C@H](O)[C@@H]1O | – | 643 |
| CO[C@@H](C[C@H]1C(C)=CC[C@@H]2[C@]3(C)C[C@H](O[C@@H]4O[C@@H](C)[C@H](OC(=O)c5cccc(O)c5)[C@@H](O[C@@H]5O[C@H](CO)[C@@H](O)[C@H](O)[C@H]5NC(C)=O)[C@H]4O)[C@@H](O)C(C)(C)[C@H]3CC[C@]21C)[C@H](N)C(=O)O.O=C(O)C(F)(F)F | 5 µM, 1 h | 4.6 |
| CNC(=C[N+](=O)[O-])NCCSCc1ccc(CN(C)C)o1 | – | 5 |
